The array DNA melting data of Ke et al. (doi:10.1101/2024.01.08.574731)

Assays:
[1] = folding enthalpy; higher = less favourable; fluorescence melt of hairpins on a sequencing array, two-state fit; conditions: sodium 0.088 M
Summary of the method: (§1)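 Bootstrapped two-state fits yielded melting temperature and folding enthalpy for library hairpins. Cy3 fluorescence, with annealed Cy3 and quencher oligos, was imaged on a sequenced MiSeq flow cell in 50 mM Na-HEPES pH 8.0, 25 mM NaCl in 2.5 °C steps up to 60 °C, and normalised to pre-quench Cy3 and to control constructs. Four replicates were combined by inverse variance, and fitted temperatures were raised by 9.35 °C to match UV melts.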

[2] = melting temperature; fluorescence melt of hairpins on a sequencing array, two-state fit, raised by 9.35 °C to match UV melts; conditions: sodium 0.088 M
Summary of the method: as §1

Sequence | folding enthalpy [1] | Tm [2]
GTCTCCGAAAGGACCGAC ((((((....)))..))) | -70.7 kJ/mol | 28.2 °C
GATCCTAAATAGGATC ((((((....)))))) | -150 kJ/mol | 49.2 °C
GCGTCAACACGC ((((....)))) | -91.1 kJ/mol | 48.5 °C
GAGCGAGGAAACTCGCCC (.(((((....))))).) | -30.2 kJ/mol | 53.6 °C
GCTGAGCGAAAGCTGAGC (((.(((....))).))) | -169 kJ/mol | 55 °C
GTGGCCGAAAGGCTCAC ((((((....))).))) | -67.9 kJ/mol | 54.9 °C
CGTGCGGAAACGCCCACG ((((((....)))..))) | -93.8 kJ/mol | 38.2 °C
GCTGCGCGAAAGCACTGC ((.(.((....)).).)) | -101 kJ/mol | 53.3 °C
GAGTTCCGAAAGGAGCTC (((.(((....))).))) | -155 kJ/mol | 57.1 °C
TGACAGAAATGTCA (((((....))))) | -84.3 kJ/mol | 42.1 °C
GCTAAAGGAAACCTTAGC (((((.(....).))))) | -108 kJ/mol | 37.1 °C
GATCACAAGAGTGATC ((((((....)))))) | -139 kJ/mol | 54.5 °C
GCCTGGGGAAACCTAGGC ((((.((....)).)))) | -132 kJ/mol | 54.4 °C
GCCTGGCGAAAGCTATGC ((.(.((....)).).)) | -52.3 kJ/mol | 37.5 °C
GCAACCGAAAGGTACTGC ((((((....)))..))) | -58 kJ/mol | 33.5 °C
GGCAGGGGAAACCTTGCC ((((.((....)).)))) | -206 kJ/mol | 55.3 °C
GATCTCCTCAGAGATC ((((((....)))))) | -158 kJ/mol | 55.9 °C
GCGATCGAAAGATAGCGC ((((((....)))..))) | -129 kJ/mol | 55.5 °C
GCTGGGCGAAAGCGTAGC (((..((....))..))) | -94 kJ/mol | 52.1 °C
GCGGAAACCCGC ((((....)))) | -87.4 kJ/mol | 50.2 °C
GATCCCACGGGGATC ((((((...)))))) | -140 kJ/mol | 65.6 °C
GGCTGAGGAAACTCAGTC (.(((((....))))).) | -174 kJ/mol | 51.3 °C
GTGCTCGAAAGAGAACAC ((((((....)))..))) | -82 kJ/mol | 44.5 °C
GCACTCGAAAGAGCATGC ((((((....)))..))) | -60.3 kJ/mol | 35.2 °C

Sequence | folding enthalpy [1] | Tm [2]
GTGCGGTCGAAAGACCAC (((..(((....)))))) | -55.7 kJ/mol | 57.5 °C
GCAGCCGAAAGGCCGTGC ((((((....)))..))) | -55.5 kJ/mol | 41.9 °C
GTTCCGCGAAAGCGTAAC (((.(((....))).))) | -84.7 kJ/mol | 44.1 °C
GGACTCCGAAAGGATCC (((.(((....)))))) | -102 kJ/mol | 46.9 °C
GATCTTACCAAAGATC ((((((....)))))) | -145 kJ/mol | 44.5 °C
GACCGCGAAAGCGCCGTC ((((((....)))..))) | -59 kJ/mol | 36.6 °C
GCCCGGGGAAACCCAGGC (((.(((....))).))) | -136 kJ/mol | 52.8 °C
GCCCGGCGAAAGCGAGGC (((..((....))..))) | -69.4 kJ/mol | 58.9 °C
GGGTCCGGAAACGGGCTC (.(.(((....))).).) | -89 kJ/mol | 50.5 °C
GTGTGGCGAAAGCCCAC (((.(((....)))))) | -78 kJ/mol | 63 °C
GGGTTGGGAAACCGATCC ((.(.((....)).).)) | -68.2 kJ/mol | 40.3 °C
GTGCACGAAAGTGACAC ((((((....))).))) | -109 kJ/mol | 52.9 °C
CGCGGAATGGTCCGCG ((((((....)))))) | -126 kJ/mol | 69 °C
GCCCTGGGAAACCAGAGC ((.((((....)))).)) | -120 kJ/mol | 45.5 °C
GCAGAGCCGAAAGGCTGC (((..(((....)))))) | -57.7 kJ/mol | 52.9 °C
GCCCTCGAAAGAGTGGC ((((((....))).))) | -133 kJ/mol | 58.5 °C
GGCGGAGGAAACTCCGTC (.(((((....))))).) | -107 kJ/mol | 61.2 °C
GCGGCTCCCGC ((((...)))) | -99.3 kJ/mol | 56.9 °C
GCTCTGCCGAAAGGCAGC (((..(((....)))))) | -25.1 kJ/mol | 40 °C
GGCATCGAAAGATTGCC ((((((....))).))) | -130 kJ/mol | 52.7 °C
GTTCCCGAAAGGGTGAAC ((((((....)))..))) | -52.2 kJ/mol | 35.5 °C
GCGTTTGACGC ((((...)))) | -76.4 kJ/mol | 57.1 °C
GGACCCGAAAGGGTTCC ((((((....))).))) | -70.2 kJ/mol | 59.7 °C
GGTTCCGGAAACGGGATC (.(.(((....))).).) | -81.3 kJ/mol | 39.9 °C

Sequence | folding enthalpy [1] | Tm [2]
GTTGCTACGAAAGTAAAC (((..(((....)))))) | -39.5 kJ/mol | 28.6 °C
GCAAAAGGAAACTCTTGC ((((.((....)).)))) | -45.4 kJ/mol | 27.4 °C
GTTGGAGGAAACTCTGAC ((..(((....)))..)) | -87.9 kJ/mol | 34 °C
GCGCACGAAAGTGACCGC ((((((....)))..))) | -91.8 kJ/mol | 48.4 °C
GATCGTATGCACGATC ((((((....)))))) | -109 kJ/mol | 54.5 °C
GTTACCGAAAGGTCAAC ((((((....))).))) | -56.2 kJ/mol | 32.8 °C
GGAAACGAAAGTTGTTCC ((((((....)))..))) | -41.5 kJ/mol | 24.9 °C
GTTGTCGAAAGACCCAAC ((((((....)))..))) | -46.2 kJ/mol | 26.6 °C
GTTTGCGAAAGCATCAAC ((((((....)))..))) | -36.1 kJ/mol | 27.2 °C
GTAGGCGAAAGCCTCTAC ((((((....)))..))) | -37.1 kJ/mol | 36.4 °C
GATCGACCAGTCGATC ((((((....)))))) | -184 kJ/mol | 57.4 °C
GGGGCCGAAAGGCGGCCC ((((((....)))..))) | -63.3 kJ/mol | 68.2 °C
GATAAGGGAAACCCTATC ((((.((....)).)))) | -65.3 kJ/mol | 30.6 °C
GATCTGAGGCAGATC ((((((...)))))) | -131 kJ/mol | 47.5 °C
GAGACCGAAAGGTAACTC ((((((....)))..))) | -51.7 kJ/mol | 39.7 °C
GTCGAGCGAAAGCTGAC (((.(((....)))))) | -83.6 kJ/mol | 57.7 °C
GGAACCGAAAGGTATTCC ((((((....)))..))) | -55.6 kJ/mol | 33.8 °C
GATCCCGGTTGGGATC ((((((....)))))) | -135 kJ/mol | 65.2 °C
GGTCTCGAAAGAGGAACC ((((((....)))..))) | -70.9 kJ/mol | 35.1 °C
GCAAGCGGAAACGCTTAC (.(((((....))))).) | -56.1 kJ/mol | 41.2 °C
GTGGCGGGAAACCGTCGC (.(.(((....))).).) | -104 kJ/mol | 50.5 °C
GATGGGAAACCATC (((((....))))) | -111 kJ/mol | 49.9 °C
GATCAATGATTGATC ((((((...)))))) | -125 kJ/mol | 40.6 °C
GGGAGCGAAAGCTGCCC ((((((....))).))) | -63.3 kJ/mol | 60.5 °C

Sequence | folding enthalpy [1] | Tm [2]
GCGGCCGTCCGC ((((....)))) | -108 kJ/mol | 58.6 °C
GGACCGCGAAAGCGTTCC (((.(((....))).))) | -87.4 kJ/mol | 53.1 °C
GCTGAGGAAACTCAGC ((((((....)))))) | -158 kJ/mol | 63.5 °C
GTACAAGGAAACTTGCAC ((.((((....)))).)) | -106 kJ/mol | 34.1 °C
GTCCCAGCGAAAGCTGAC (((..(((....)))))) | -36.9 kJ/mol | 22.4 °C
GATCCCATCCGGGATC ((((((....)))))) | -154 kJ/mol | 64.2 °C
GGGGCGGGAAACCACCCC ((((.((....)).)))) | -218 kJ/mol | 55 °C
GCATAGGGAAACCTATAC (.(((((....))))).) | -60.2 kJ/mol | 27.8 °C
GACGACGGAAACGTCGCC (.(((((....))))).) | -51 kJ/mol | 53.1 °C
GACTACGAAAGTAGGTC ((((((....))).))) | -73.3 kJ/mol | 48.7 °C
GCGAGAGGTCGC ((((....)))) | -35 kJ/mol | 50.9 °C
GGAGTGGGAAACTGCTCC ((((..(....)..)))) | -132 kJ/mol | 44.5 °C
GCACGCGAAAGCGGCTGC ((((((....)))..))) | -61.6 kJ/mol | 65.4 °C
GAGCACGGAAACGTGCCC (.(((((....))))).) | -29.2 kJ/mol | 53.6 °C
GATCTACCAGTAGATC ((((((....)))))) | -136 kJ/mol | 48.9 °C
GGCGTCGAAAGACATGCC ((((((....)))..))) | -96.5 kJ/mol | 53 °C
GCTATCGAAAGATGTAGC ((((((....)))..))) | -121 kJ/mol | 36.9 °C
GCAGATGCGAAAGCATGC (((..(((....)))))) | -56.9 kJ/mol | 47.9 °C
GATCGATCCTCGATC ((((((...)))))) | -169 kJ/mol | 52.1 °C
GAACACGAAAGTGGATTC ((((((....)))..))) | -77.6 kJ/mol | 39.8 °C
GGGAGAGGAAACTTTCCC ((((.((....)).)))) | -114 kJ/mol | 42.1 °C
